Compounds with a hit are over-represented: about 2.5% of the library has one in this group of screens.
TRPC6 activator: activates the mouse TRPC6 cation channel | HEK293-TRPC6 membrane potential dye fluorescence; hits give high values | 310,000 tested, 0.13% active | Q61143 | B-score at 10 µM;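 active = B-score of the integrated fluorescence ratio above library mean plus 3 SD, and starting fluorescence ratio within library mean plus 5 SD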;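 note: higher score means more depolarization so channel activation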
TRPC6 inhibitor: mouse TRPC6 channel inhibition | Q61143 | HEK293-TRPC6, membrane potential dye, ACh-evoked depolarization; hits give low values | B-score at 10 µM | 310,000 tested, 1.1% active | AID 2553;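 active = B-score under library mean minus 3 SD, initial fluorescence not abnormally high, positive integrated signal ratio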;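 note: B-score derived from integrated fluorescence ratio over the kinetic read; more negative B-score means stronger inhibition of depolarization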
TRPC4 agonist: opens the mouse TRPC4 cation channel. Q9QUQ5. HEK293 TRPC4beta/mu-opioid, Fluo4 calcium fluorescence; hits give high values. B-score at 10 µM. 310,000 tested, 0.49% active;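 active = B-score above 5 SD of library B-scores, and initial fluorescence ratio not above library mean plus 5 SD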;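 note: positive B-score marks a calcium rise read as TRPC4 activation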
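Assay system: HEK293 stable line with TRPC4beta plus mu-opioid receptor. Times: dye 45 min RT, read 110 s. Measured by: kinetic Fluo4 calcium fluorescence. Measure: B score of integrated ratio. Controls: assay buffer as low control, maximal DAMGO as high control.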
TRPC4 block: blocks the mouse TRPC4 cation channel; Q9QUQ5; HEK293 TRPC4beta/mu-opioid, DAMGO-evoked Fluo4 calcium flux; hits give low values; B-score at 10 µM; 300,000 tested, 0.39% active;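 active = B-score over 3 SD under the library average, no early fluorescence shift, positive overall ratio signal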
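material = TRPC4beta/mu-opioid receptor HEK293 cell line | probe or stimulus = sequential submaximal and maximal DAMGO stimulation | compound dosing = one concentration per compound | measured by = Fluo4 Ca2+ flux fluorescence | evaluation = integrated fluorescence ratio relative to baseline, converted to per-well B score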
Platelet DG rel: modulates dense granule release in human platelets | human platelet-rich plasma, SFLLRN dense granule ATP release, luminescence | AID 1663 | inhibition, %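 (compounds screened at 7.5 µM in platelet-rich plasma)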 | 300,000 tested, 0.22% active;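 active = mean replicate score, as percent of positive control, at or above 50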
TRPC4 potent: allosteric potentiators of mouse TRPC4 channel; AID 2227; B-score at 10 µM; 310,000 tested, 0.42% active; HEK293 TRPC4beta/mu-opioid, DAMGO EC20, Fluo-4 Ca2+ flux; hits give high values;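 active = B-score of calcium response area above 5 SD of library B-scores, with initial fluorescence ratio within 5 SD of library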
HEK293 TRPC6 ctr: checks TRPC6 modulator effects in parental HEK293 cells; shares compounds with TRPC6 inhibitor; membrane potential dye fluorescence; membrane potential signal change, % at 10 µM; 2,400 tested, 51% active;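 active = membrane potential signal moves up or down beyond 5 SD from buffer-only wells, on both duplicate plates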
HEK293 MPD ctr 2: second check of TRPC6 modulator effects in parental HEK293 cells; shares compounds with TRPC6 inhibitor; membrane potential dye fluorescence; after compound, maximal acetylcholine stimulation; inhibition, % at 10 µM; 2,400 tested, 14% active; AID 488926;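 active = membrane potential signal drops by more than 5 SD from the mean control signal, in both duplicate plates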
TRPC4 ctr mod: mouse TRPC4 off-target activity of TRPC6 modulators | shares compounds with TRPC6 inhibitor | HEK293 TRPC4/mu-opioid, membrane potential fluorescence | percent change from control (negative = decrease, positive = increase), % at 10 µM | 2,400 tested, 69% active;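 active = membrane potential signal moved up or down beyond 5 SD of buffer control wells, in both duplicate plates, actives on both sides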
TRPC4 ctr inh 2: mouse TRPC4 off-target activity of TRPC6 modulators, second screen | shares compounds with TRPC6 inhibitor | HEK293 TRPC4/mu-opioid, membrane potential dye fluorescence; stimulated with maximal-effect DAMGO | inhibition, % at 10 µM | 2,400 tested, 55% active | AID 488928;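 active = drop in membrane potential signal beyond 5 SD of the control wells in both duplicate plates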;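 note: TRPC4 counter screen for TRPC6 hits run under conditions tuned for TRPC6 not TRPC4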
TRPC6 block conf: confirmation of mouse TRPC6 inhibitors; shares compounds with TRPC6 inhibitor; HEK293-TRPC6, membrane potential dye, ACh-evoked depolarization; inhibition, % at 10 µM; 3,300 tested, 43% active; AID 488960;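 active = fluorescence ratio falls more than 5 SD below the full-stimulation control mean, in both duplicate runs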;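 note: integrated fluorescence ratio of peak minus minimum over baseline after agonist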
TRPC6 act conf: confirmation of mouse TRPC6 activators. shares compounds with TRPC6 inhibitor. activation, % at 10 µM. HEK293-TRPC6 membrane potential dye fluorescence, FDSS. 2,800 tested, 11% active;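 active = ratio signal rise beyond 5 SD above unstimulated control wells' mean, seen in both duplicate runs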
Large screens that a line does not name were inactive (follow-up assays come after a bar, where shown).

COc1ccc(-n2nc(C(=O)NCC(=O)NCCCN3CC(C)CC(C)C3)c3ccccc3c2=O)cc1OC (stereo unspecified)	none
O=C(CN1CCCCC1)Nc1ccc(N2CCCCCC2)cc1	TRPC6 inhibitor -6.6 | HEK293 TRPC6 ctr inactive | HEK293 MPD ctr 2 inactive | TRPC4 ctr mod inactive | TRPC4 ctr inh 2 36.5% | TRPC6 block conf 54.0% | TRPC6 act conf inactive
O=C(NC1CCCCC1)C(c1ccc(F)cc1)N(Cc1ccco1)C(=O)Cn1nnc2ccccc21 (stereo unspecified)	none
COc1cc(Nc2c3c(nc4ccccc24)CCC3)cc(OC)c1OC	none
CCOC(=O)c1c(CSc2ccccc2)n(C)c2ccc(O)c(CN3CCOCC3)c12	TRPC6 inhibitor -5.46 | HEK293 TRPC6 ctr inactive | HEK293 MPD ctr 2 inactive | TRPC4 ctr mod inactive | TRPC4 ctr inh 2 55.0% | TRPC6 block conf 36.5% | TRPC6 act conf inactive
Cc1cc(C)nc(NC(=NCCc2c[nH]c3ccccc23)NC(=O)Nc2ccc(Cl)cc2)n1	none
Cc1ccc(C)c(N2CCN(c3ccncc3N)CC2)c1	TRPC6 inhibitor -6.5 | HEK293 TRPC6 ctr inactive | HEK293 MPD ctr 2 inactive | TRPC4 ctr mod inactive | TRPC4 ctr inh 2 52% | TRPC6 block conf inactive | TRPC6 act conf inactive
CN(C)CCCn1c2c(c(SCC(=O)Nc3cccc4ccccc34)nc1=O)CCCC2	TRPC6 inhibitor -5.3 | HEK293 TRPC6 ctr inactive | HEK293 MPD ctr 2 inactive | TRPC4 ctr mod inactive | TRPC4 ctr inh 2 46% | TRPC6 block conf inactive | TRPC6 act conf inactive
CCOC(=O)c1c(NC(=O)CSc2ncn[nH]2)sc(C(C)=O)c1C	none
CCC(=O)Nc1cccc(-c2cnc3ccccc3n2)c1	TRPC6 inhibitor -5.62 | HEK293 TRPC6 ctr inactive | HEK293 MPD ctr 2 inactive | TRPC4 ctr mod inactive | TRPC4 ctr inh 2 inactive | TRPC6 block conf inactive | TRPC6 act conf inactive
COc1cc(/C=N/NC(=O)c2nnn(-c3nonc3N)c2C(C)C)ccc1OCc1ccc(F)cc1	none
c1csc(-c2nn3c(C4COc5ccccc5O4)nnc3s2)c1 (stereo unspecified)	TRPC6 inhibitor -12 | HEK293 TRPC6 ctr inactive | HEK293 MPD ctr 2 inactive | TRPC4 ctr mod inactive | TRPC4 ctr inh 2 inactive | TRPC6 block conf inactive | TRPC6 act conf inactive
CCCCNC(=S)NCC(c1ccccc1)c1c[nH]c2ccccc12 (stereo unspecified)	none
CCCCn1c(N)c(N(CCOC)C(=O)C2CCN(c3ncnc4sc(C)c(C)c34)CC2)c(=O)[nH]c1=O	none
COc1ccccc1N1CCc2c(C)nc3c(OC)cccc3c21	TRPC6 inhibitor -6.5, TRPC4 block -6 | HEK293 TRPC6 ctr -114.5% | HEK293 MPD ctr 2 inactive | TRPC4 ctr mod -19.0% | TRPC4 ctr inh 2 58.5% | TRPC6 block conf 46.5% | TRPC6 act conf inactive
O=C(Nc1ccccc1Cl)O/N=C/c1ccncc1	none
Cc1sc2nc(CN3CCCCC3)nc(Nc3ccc4c(c3)OCCO4)c2c1C	TRPC6 inhibitor -5 | HEK293 TRPC6 ctr inactive | HEK293 MPD ctr 2 inactive | TRPC4 ctr mod inactive | TRPC4 ctr inh 2 inactive | TRPC6 block conf 44%
CCOC(=O)c1cnc(-n2nc(C)cc2C)nc1NC	none
COc1ccc(C(=O)COC(=O)CNC(=O)c2ccc(Cl)cc2Cl)c(OC)c1	none
O=[N+]([O-])c1cc(C(F)(F)F)ccc1NC1CCN(Cc2ccccc2)CC1	none

Assay outcomes from PubChem BioAssay.
